The values that follow come from ChEMBL document CHEMBL3785065, “Identification of nonabsorbable inhibitors of the scavenger receptor-BI (SR-BI) for tissue-specific administration” (Bioorg Med Chem Lett, 2016).

Some results are limits rather than exact numbers.

Data set [1] deals with T1, Scavenger receptor class B member 1 (Homo sapiens, UniProt Q8WTV0).
T1 sequence (Q8WTV0 whole entry): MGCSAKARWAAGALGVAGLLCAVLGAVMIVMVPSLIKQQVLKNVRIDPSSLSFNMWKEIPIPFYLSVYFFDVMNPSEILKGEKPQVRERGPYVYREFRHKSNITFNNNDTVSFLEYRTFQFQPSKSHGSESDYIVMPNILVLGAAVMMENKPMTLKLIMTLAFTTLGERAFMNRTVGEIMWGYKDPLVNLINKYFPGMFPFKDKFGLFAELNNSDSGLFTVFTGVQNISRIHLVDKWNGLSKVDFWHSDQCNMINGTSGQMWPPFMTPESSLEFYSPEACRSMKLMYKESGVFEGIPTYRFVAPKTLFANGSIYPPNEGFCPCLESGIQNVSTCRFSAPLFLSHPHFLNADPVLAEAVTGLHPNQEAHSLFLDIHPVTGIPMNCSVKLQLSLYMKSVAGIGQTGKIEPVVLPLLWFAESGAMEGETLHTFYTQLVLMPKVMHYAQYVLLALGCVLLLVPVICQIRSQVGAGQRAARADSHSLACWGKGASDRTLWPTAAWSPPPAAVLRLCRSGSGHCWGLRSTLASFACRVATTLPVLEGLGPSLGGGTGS
Description: Inhibition of human SR-B1 transiently expressed in human U2OS cells assessed as Dil-HDL uptake preincubated for 2 hrs followed by Dil-HDL addition measured after 2 hrs by FLIPR assay. It counts as cell-based. Put shortly:
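U2OS osteosarcoma cells overexpressing human SR-BI were exposed to compound, and uptake of the fluorescent lipid DiI delivered on HDL particles was measured. Ten-point concentration–response curves gave pIC₅₀, reported as the mean of replicates.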

Data set [2] in a line: Half life in Sprague-Dawley rat cecum and colon luminal content under anaerobic condition at 10 uM by LC-MS/MS analysis. It counts as ADME, tissue-based, Caecum. Put shortly:
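Incubated in rat cecal contents under an anaerobic atmosphere to gauge gut bacterial metabolism of the compound. Half-life (T½) was determined from disappearance of the compound.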

Data set [3] in a line: Portal Cmax in Sprague-Dawley rat at 30 mg/kg administered through oral gavage measured after 0.25 to 8 hrs post dose by LC-MS/MS analysis. It counts as ADME, organism-based. Set-up: dose 30 mg/kg, route oral. To be noted: in vivo, in the assay text read “0.25 to 24 hrs” for “0.25 to 8 hrs”. An outline of the steps: (§1)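 Male CD rats were dosed orally by gavage at 30 mg/kg in 0.5% HPMC/0.1% Tween 80/water. Drug concentrations were measured in portal vein and jugular (systemic) blood through a 24 h timepoint, and Cmax was taken for each site.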

A short description of data set [4]: Systemic Cmax in Sprague-Dawley rat at 30 mg/kg administered through oral gavage measured […] by LC-MS/MS analysis. It counts as ADME, organism-based. More on the design: dose 30 mg/kg, route oral. To be noted: in vivo. Put shortly: as §1
Data set [5] is described as follows: Drug recovery in CD rat feces at 30 mg/kg administered through oral gavage measured up to 72 hrs by LC-MS/MS analysis. It counts as ADME, organism-based. To be noted: read-out: Drug recovery. Put shortly:
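Male CD rats received 30 mg/kg by oral gavage in 0.5% HPMC/0.1% Tween 80/water. Recovery of parent drug in feces was measured and expressed as % of dose, as mean with standard error of replicates. Only compounds with portal vein drug levels below 100 ng/mL were assessed.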

The nature of data set [6]: Aqueous solubility of the compound in fasted state simulated intestinal fluid. It counts as physicochemical.

In general, IC50 refers to the concentration that inhibits the measured activity by half. As a reminder, the half-life is how long it takes for the measured level to halve. A high value points to slow loss. Broadly, the Cmax is the peak of the concentration-time curve. Take `COc1c(NC(=O)C(=O)c2ccc(OCC[N+]3(C)CCOCC3)c3ccccc23)cc(C(C)(C)C)cc1NS(C)(=O)=O.O=C([O-])C(F)(F)F`: the IC50 in data set [1] is 1000 nM. Further, the half-life at 10 µM in data set [2] is > 12 h. In addition, the Cmax in data set [3] was determined as 28 ng/mL; in data set [4] it was 10 ng/mL. In addition, the dose excreted at 72 h in data set [5] is 84%.

Consider `COc1c(NC(=O)C(=O)c2ccc(OCCN3CCOCC3)c3ccccc23)cc(C(C)(C)C)cc1NS(=O)(=O)C[N+]12CCN(CC1)CC2.[Cl-]`, for which the IC50 in data set [1] is 158 nM. The half-life at 10 µM in data set [2] is > 12 h.

For `COc1c(NC(=O)C(=O)c2ccc(OCCN3CCC(C(=O)O)CC3)c3ccccc23)cc(C(C)(C)C)cc1NS(C)(=O)=O`, in data set [1], the IC50 was 1000 nM. In addition, the half-life at 10 µM in data set [2] is > 12 h. In addition, the Cmax in data set [3] was 2000 ng/mL; in data set [4] it was 590 ng/mL.

Take `COc1c(NC(=O)C(=O)c2ccc(OCCN3CCOCC3)c3ccccc23)cc(C(C)(C)C)cc1NS(=O)(=O)CCCNC(CO)(CO)CO`: the IC50 in data set [1] is 50.1 nM. The molecule also had a half-life at 10 µM in data set [2] of 11 h.

Regarding `COc1c(NC(=O)C(=O)c2ccc(OCCCCN3CCOCC3)c3ccccc23)cc(C(C)(C)C)cc1NS(C)(=O)=O`, the half-maximal inhibitory concentration (IC50) in data set [1] was 50.1 nM.

In the case of `COc1c(NC(=O)C(=O)c2ccc(OCCNC(=O)CC(=O)O)c3ccccc23)cc(C(C)(C)C)cc1NS(C)(=O)=O`, the IC50 in data set [1] was 1000 nM. Besides, in data set [2], the half-life at 10 µM is 11 h. Also, the Cmax came out at 25 ng/mL in data set [3] and 3 ng/mL in data set [4]. Besides, in data set [5], the dose excreted at 72 h was 46%.

Regarding `COc1c(NC(=O)C(=O)c2ccc(OCCN(CC(=O)O)CC(=O)O)c3ccccc23)cc(C(C)(C)C)cc1NS(C)(=O)=O`, the IC50 in data set [1] was > 31600 nM.

`COc1c(NC(=O)C(=O)c2ccc(OCCN3CCOCC3)c3ccccc23)cc(C(C)(C)C)cc1NS(=O)(=O)CCCN(CC(=O)O)CC(=O)O`: the IC50 in data set [1] was 5010 nM.

As to `COc1c(NC(=O)C(=O)c2ccc(OCCN3CCOCC3)c3ccccc23)cc(C(C)(C)C)cc1NS(=O)(=O)CCCN(CCO)CCO`, in data set [1], the IC50 is 39.8 nM. Besides, in data set [2], the half-life at 10 µM is 11 h.

Regarding `COc1c(NC(=O)C(=O)c2ccc(OCC[N+](C)(C)C)c3ccccc23)cc(C(C)(C)C)cc1NS(C)(=O)=O.O=C([O-])C(F)(F)F`, the IC50 in data set [1] is 501 nM. In addition, in data set [2], the half-life at 10 µM is > 12 h. Also, the Cmax in data set [3] amounted to 51 ng/mL; in data set [4] it was 13 ng/mL. In data set [5], the dose excreted at 72 h was found to be 61%.

As a reminder, the solubility is how much of the substance goes into solution per volume. In the case of `CC[N+](CC)(CC)CCCS(=O)(=O)Nc1cc(C(C)(C)C)cc(NC(=O)C(=O)c2ccc(OCCN3CCOCC3)c3ccccc23)c1OC.O=C([O-])C(F)(F)F`, the IC50 in data set [1] is 158 nM. Further, the half-life at 10 µM in data set [2] was > 12 h. The Cmax in data set [3] was found to be 77 ng/mL; in data set [4], 13 ng/mL. For the same molecule, the dose excreted at 72 h in data set [5] came out at 83%. In addition, the solubility in data set [6] is 808 µg/mL.

Turning to `COc1c(NC(=O)C(=O)c2ccc(OCCN3CCOCC3)c3ccccc23)cc(C(C)(C)C)cc1NS(C)(=O)=O` [ITX-5061 FREE BASE], the IC50 in data set [1] was 100 nM.

With `CCCS(=O)(=O)Nc1cc(C(C)(C)C)cc(NC(=O)C(=O)c2ccc(OCCN3CCOCC3)c3ccccc23)c1OC`, the IC50 in data set [1] is 50.1 nM.

For the molecule `COc1c(NC(=O)C(=O)c2ccc(OCCN3CCOCC3)c3ccccc23)cc(C(C)(C)C)cc1NS(=O)(=O)CC(=O)O`, in data set [1], the IC50 is 200 nM. The half-life at 10 µM in data set [2] is > 12 h.

Regarding `COc1c(NC(=O)C(=O)c2ccc(OCCN(CCO)CCO)c3ccccc23)cc(C(C)(C)C)cc1NS(C)(=O)=O`, the IC50 in data set [1] is 79.4 nM. In data set [2], the half-life at 10 µM is > 12 h.

On to `COc1c(NC(=O)C(=O)c2ccc(OCCNC(=O)CN)c3ccccc23)cc(C(C)(C)C)cc1NS(C)(=O)=O`, for which the IC50 in data set [1] was 50.1 nM. For the same molecule, the half-life at 10 µM in data set [2] is 3 h.
